{"source": "paper PMC3166448", "about": "(Urology, 2011)", "key": {"[1]": {"experiment": "Plasma pharmacokinetics after first IPI-504 dose", "format": "in vivo, human", "conditions": "for Time of peak plasma concentration: relative to the 30-minute infusion"}, "[2]": {"system": "castration-resistant prostate cancer (CRPC)", "experiment": "Phase 2 trial: PSA response / antitumor outcome", "format": "in vivo, human", "in_short": "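Adults (>18 years) with progressive CRPC (two serial PSA rises or progressive radiographic metastases, serum testosterone < 50 […]). Group A was chemotherapy-naïve; Group B had radiographic metastases, progression on or intolerance to docetaxel, and ≤3 prior chemotherapy regimens. Test compound 400 mg/m2 given as a 30-min IV infusion on days 1, 4, 8 and 11 of 21-day cycles; later continuation allowed at 300 mg/m2.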"}, "[3]": {"conditions": "17-AAG: ref 5; IPI-504: ref 6; cited from earlier work"}, "[4]": {"system": "patients with castration-resistant prostate cancer (CRPC)", "experiment": "Phase 2 trial: treatment-emergent adverse events", "format": "in vivo, human"}, "[5]": {"system": "cytochrome P450 3A4 (CYP3A4)", "conditions": "in vitro; cited from earlier work"}, "[6]": {"conditions": "twice-weekly; cited from earlier work"}, "[7]": {"system": "castration-resistant prostate cancer (CRPC)", "conditions": "cited from earlier work"}, "[8]": {"system": "androgen-dependent and androgen-independent prostate cancer xenografts", "conditions": "3 (Solit et al); cited from earlier work"}, "[9]": {"conditions": "cited from earlier work"}, "[10]": {"conditions": "plasma after first IPI-504 dose 400 mg/m^2 iv"}, "[11]": {"conditions": "Grade ≥ 3, N=19, IPI-504 400 mg/m^2 iv"}, "[12]": {"conditions": "TEAE in > 25% of study population, N=19"}, "[13]": {"conditions": "any grade, N=19, IPI-504 400 mg/m^2 iv"}, "[14]": {"conditions": "of the 19 patients enrolled and treated"}}, "note": "Entries after “also recorded” stand apart in the source; their conditions may differ. Where a name gives a salt, the structure may show the parent alone."}
{"smiles": "CO[C@H]1/C=C/C=C(\\C)C(=O)NC2=CC(=O)C(N)=C(C[C@@H](C)C[C@H](OC)[C@H](O)[C@@H](C)/C=C(\\C)[C@@H]1OC(N)=O)C2=O", "note": "[17-AG]", "values": [{"measurement": "mean T1/2", "setting": "[1]; [10]", "result": 5.2, "unit": "h"}, {"measurement": "Time of peak plasma concentration", "setting": "[1]", "result": "ranging from the end of the infusion to 1.5 hours post-infusion"}, {"measurement": "Share of the total measured exposure", "setting": "[1]; sum of IPI-504, 17-AAG and 17-AG without adjustment for molecular weight", "result": "approximately 68%"}]}
{"smiles": "C=CCNc1c(O)cc2c(O)c1C[C@@H](C)C[C@H](OC)[C@H](O)[C@@H](C)/C=C(\\C)[C@H](OC(N)=O)[C@@H](OC)/C=C\\C=C(/C)C(=O)N2", "note": "[IPI-504, retaspimycin hydrochloride]", "values": [{"measurement": "Patients achieving ≥ 50% post-treatment decline in PSA (PSA response)", "setting": "[2]; Groups A and B, N=19", "result": "No PSA responses; also recorded: No patients"}, {"measurement": "PSA decline from baseline in one patient", "setting": "[2]; one Group A (chemotherapy-naïve) patient", "result": 48, "unit": "%"}, {"measurement": "Time on treatment of the patient with PSA decline", "setting": "[2]; one Group A patient", "result": 9, "unit": "cycles"}, {"measurement": "Time on study until discontinuation due to disease progression", "setting": "[2]; one Group A patient, after the interim analysis", "result": "approximately 2 years"}, {"measurement": "Overall antitumor activity", "setting": "[2]; single agent, 400 mg/m^2", "result": "minimal effect on PSA or tumor burden; also recorded: negligible antitumor activity"}, {"measurement": "Solubility", "setting": "[3]", "result": "water-soluble"}, {"measurement": "Grade 3 AST elevation in the patient who died of hepatic failure", "setting": "[4]; 1 day before hepatic failure, at study drug administration", "result": 339, "unit": "U/L"}, {"measurement": "AST elevation (Grade 4) in the second patient", "setting": "[4]; Cycle 1, Dose 2, from 32 U/L at baseline", "result": 863, "unit": "U/L"}, {"measurement": "ALT elevation (Grade 3) in the second patient", "setting": "[4]; Cycle 1, Dose 2, from a normal baseline level", "result": 659, "unit": "U/L"}, {"measurement": "AST elevation (Grade 3) in one patient", "setting": "[4]; Cycle 2, Dose 3, prompted study drug discontinuation, returned to normal 4 days later", "result": 397, "unit": "U/L"}, {"measurement": "ALT Increased, patients with TEAE (Grade ≥ 3)", "setting": "[4]; [11]", "result": "1 (5) n (%)"}, {"measurement": "AST Increased, patients with TEAE (Grade ≥ 3)", "setting": "[4]; [11]", "result": "2 (11) n (%)"}, {"measurement": "Anemia, patients with TEAE (Grade ≥ 3)", "setting": "[4]; [11]", "result": "1 (5) n (%)"}, {"measurement": "Anorexia, patients with TEAE (Grade ≥ 3)", "setting": "[4]; [11]", "result": "1 (5) n (%)"}, {"measurement": "Anxiety, patients with TEAE (Grade ≥ 3)", "setting": "[4]; [11]", "result": "0 n (%)"}, {"measurement": "Arthralgia, patients with TEAE (Grade ≥ 3)", "setting": "[4]; [11]", "result": "0 n (%)"}, {"measurement": "Back Pain, patients with TEAE (Grade ≥ 3)", "setting": "[4]; [11]", "result": "1 (5) n (%)"}, {"measurement": "Constipation, patients with TEAE (Grade ≥ 3)", "setting": "[4]; [11]", "result": "0 n (%)"}, {"measurement": "Dehydration, patients with TEAE (Grade ≥ 3)", "setting": "[4]; [11]", "result": "3 (16) n (%)"}, {"measurement": "Diarrhea, patients with TEAE (Grade ≥ 3)", "setting": "[4]; [11]", "result": "1 (5) n (%)"}, {"measurement": "Fatigue, patients with TEAE (Grade ≥ 3)", "setting": "[4]; [11]", "result": "1 (5) n (%)"}, {"measurement": "Headache, patients with TEAE (Grade ≥ 3)", "setting": "[4]; [11]", "result": "0 n (%)"}, {"measurement": "Hypokalemia, patients with TEAE (Grade ≥ 3)", "setting": "[4]; [11]", "result": "0 n (%)"}, {"measurement": "Hyponatremia, patients with TEAE (Grade ≥ 3)", "setting": "[4]; [11]", "result": "2 (11) n (%)"}, {"measurement": "Infusion Site Pain, patients with TEAE (Grade ≥ 3)", "setting": "[4]; [11]", "result": "0 n (%)"}, {"measurement": "Musculoskeletal Pain, patients with TEAE (Grade ≥ 3)", "setting": "[4]; [11]", "result": "0 n (%)"}, {"measurement": "Myalgia, patients with TEAE (Grade ≥ 3)", "setting": "[4]; [11]", "result": "0 n (%)"}, {"measurement": "Nausea, patients with TEAE (Grade ≥ 3)", "setting": "[4]; [11]", "result": "1 (5) n (%)"}, {"measurement": "Pain in Extremity, patients with TEAE (Grade ≥ 3)", "setting": "[4]; [11]", "result": "0 n (%)"}, {"measurement": "Pneumonia, patients with TEAE (Grade ≥ 3)", "setting": "[4]; [11]", "result": "2 (11) n (%)"}, {"measurement": "Pyrexia, patients with TEAE (Grade ≥ 3)", "setting": "[4]; [11]", "result": "0 n (%)"}, {"measurement": "Vomiting, patients with TEAE (Grade ≥ 3)", "setting": "[4]; [11]", "result": "1 (5) n (%)"}, {"measurement": "Anorexia, share of study population", "setting": "[4]; [12]", "result": 26, "unit": "%"}, {"measurement": "Arthralgia, share of study population", "setting": "[4]; [12]", "result": 26, "unit": "%"}, {"measurement": "ALT Increased, patients with any TEAE", "setting": "[4]; [13]", "result": "2 (11) n (%)"}, {"measurement": "AST Increased, patients with any TEAE", "setting": "[4]; [13]", "result": "2 (11) n (%)"}, {"measurement": "Anemia, patients with any TEAE", "setting": "[4]; [13]", "result": "4 (21) n (%)"}, {"measurement": "Anorexia, patients with any TEAE", "setting": "[4]; [13]", "result": "5 (26) n (%)"}, {"measurement": "Anxiety, patients with any TEAE", "setting": "[4]; [13]", "result": "2 (11) n (%)"}, {"measurement": "Arthralgia, patients with any TEAE", "setting": "[4]; [13]", "result": "5 (26) n (%)"}, {"measurement": "Back Pain, patients with any TEAE", "setting": "[4]; [13]", "result": "2 (11) n (%)"}, {"measurement": "Constipation, patients with any TEAE", "setting": "[4]; [13]", "result": "4 (21) n (%)"}, {"measurement": "Dehydration, patients with any TEAE", "setting": "[4]; [13]", "result": "4 (21) n (%)"}, {"measurement": "Diarrhea, patients with any TEAE", "setting": "[4]; [13]", "result": "8 (42) n (%)"}, {"measurement": "Fatigue, patients with any TEAE", "setting": "[4]; [13]", "result": "6 (32) n (%)"}, {"measurement": "Headache, patients with any TEAE", "setting": "[4]; [13]", "result": "2 (11) n (%)"}, {"measurement": "Hypokalemia, patients with any TEAE", "setting": "[4]; [13]", "result": "2 (11) n (%)"}, {"measurement": "Hyponatremia, patients with any TEAE", "setting": "[4]; [13]", "result": "2 (11) n (%)"}, {"measurement": "Infusion Site Pain, patients with any TEAE", "setting": "[4]; [13]", "result": "4 (21) n (%)"}, {"measurement": "Musculoskeletal Pain, patients with any TEAE", "setting": "[4]; [13]", "result": "3 (16) n (%)"}, {"measurement": "Myalgia, patients with any TEAE", "setting": "[4]; [13]", "result": "3 (16) n (%)"}, {"measurement": "Pain in Extremity, patients with any TEAE", "setting": "[4]; [13]", "result": "4 (21) n (%)"}, {"measurement": "Pneumonia, patients with any TEAE", "setting": "[4]; [13]", "result": "2 (11) n (%)"}, {"measurement": "Pyrexia, patients with any TEAE", "setting": "[4]; [13]", "result": "3 (16) n (%)"}, {"measurement": "Vomiting, patients with any TEAE", "setting": "[4]; [13]", "result": "4 (21) n (%)"}, {"measurement": "Nausea, patients with any TEAE", "setting": "[4]; any grade, N=19, IPI-504 400 mg/m^2 iv days 1, 4, 8, 11 of 21-day cycle", "result": "9 (47) n (%)"}, {"measurement": "Patients reported with treatment-emergent AEs (TEAEs), number", "setting": "[4]; [14]", "result": 18, "unit": "patients"}, {"measurement": "Patients whose TEAEs resulted in death, percent", "setting": "[4]; [14]", "result": 11, "unit": "%"}, {"measurement": "Patients with CTCAE Grade 3 or higher TEAEs, number", "setting": "[4]; [14]", "result": 11, "unit": "patients"}, {"measurement": "Patients with CTCAE Grade 3 or higher TEAEs, percent", "setting": "[4]; [14]", "result": 58, "unit": "%"}, {"measurement": "AUC", "setting": "[1]; human, in vivo, 400 mg/m^2", "result": 26400, "unit": "ng·h/mL"}, {"measurement": "AUC(0-inf)", "setting": "[1]; human, in vivo, iv, 400 mg/m2", "result": 11700, "unit": "ng·h/mL"}, {"measurement": "Time of peak plasma concentration", "setting": "[1]", "result": "at the end of the infusion"}, {"measurement": "Involvement of CYP3A4 in metabolism", "setting": "[5]", "result": "involved in the metabolism"}, {"measurement": "Maximum tolerated dose as a single agent", "setting": "[6]", "result": "≥ 400", "unit": "mg/m^2"}]}
{"smiles": "C=CCNC1=C2C[C@@H](C)C[C@H](OC)[C@H](O)[C@@H](C)/C=C(\\C)[C@H](OC(N)=O)[C@@H](OC)/C=C\\C=C(/C)C(=O)NC(=CC1=O)C2=O", "note": "[17-AAG, 17-allylamine-17-demethoxygeldanamycin, reference compound]", "values": [{"measurement": "Antitumor activity in clinical trials in patients with CRPC", "setting": "[7]", "result": "negligible antitumor activity"}, {"measurement": "Mean AUC0-∞", "setting": "[1]; [10]", "result": "9,847 ng*hr/mL"}, {"measurement": "mean T1/2", "setting": "[1]; [10]", "result": 1.4, "unit": "h"}, {"measurement": "Time of peak plasma concentration", "setting": "[1]", "result": "at the end of the infusion"}, {"measurement": "Growth of prostate cancer xenografts", "setting": "[8]", "result": "dose-dependent growth inhibition"}, {"measurement": "Hepatotoxicity in phase I trials", "setting": "[9]", "result": "dose limiting toxicity"}]}
